Reference: PubChem BioAssay AID1325 (NMMLSC, 2008)
The whole screen tested about 190,000 compounds, of which about 200 (0.11%) were called active. The sample as a whole holds a higher share of actives than the screen did. Unmarked numbers belong to inactive results.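 The calls were made as follows: active = inhibition above 80%; inactive = the rest.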

Biological target: Broad substrate specificity ATP-binding cassette transporter ABCG2 (Homo sapiens) (UniProt Q9UNQ0)
Assay: ABCG2 efflux pump inhibitors, primary screen, multiplex with ABCB1, IgMXP3 cells, flow cytometry (AID 1325)
Details: JC-1 efflux, at 6.6 µM, active compounds read high
Outline: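 System: two drug-resistant human cell lines, ABCG2 and ABCB1; controls: nicardipine high and DMSO low controls; times: 10 min exposure at 25 °C with rotation, no wash; detection: flow cytometry of retained JC-1 fluorescence; read-out basis: percent efflux inhibition, scaled nicardipine 100% to DMSO 0%; doses: one concentration, 6.6 µM final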

Broad substrate specificity ATP-binding cassette transporter ABCG2 (Homo sapiens), sequence (Q9UNQ0 whole entry, looked up): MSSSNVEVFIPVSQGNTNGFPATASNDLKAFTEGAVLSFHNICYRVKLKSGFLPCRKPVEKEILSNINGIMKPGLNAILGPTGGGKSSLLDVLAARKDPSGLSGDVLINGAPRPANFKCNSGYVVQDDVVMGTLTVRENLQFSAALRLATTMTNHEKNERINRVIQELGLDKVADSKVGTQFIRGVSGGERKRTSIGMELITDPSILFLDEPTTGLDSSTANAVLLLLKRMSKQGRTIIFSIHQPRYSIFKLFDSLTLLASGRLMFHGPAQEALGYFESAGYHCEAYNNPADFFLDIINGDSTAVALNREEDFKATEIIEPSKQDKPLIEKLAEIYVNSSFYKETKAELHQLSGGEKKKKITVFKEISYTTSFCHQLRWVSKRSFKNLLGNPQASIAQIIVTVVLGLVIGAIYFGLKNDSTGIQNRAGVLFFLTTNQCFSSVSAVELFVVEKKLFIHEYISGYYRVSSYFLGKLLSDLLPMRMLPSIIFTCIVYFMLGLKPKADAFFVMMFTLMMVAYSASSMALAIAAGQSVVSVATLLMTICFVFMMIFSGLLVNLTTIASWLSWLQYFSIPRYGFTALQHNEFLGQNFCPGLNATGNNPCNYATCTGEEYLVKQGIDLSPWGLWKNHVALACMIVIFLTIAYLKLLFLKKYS

Structure (SMILES)	inhibition
CC(C)C(c1nnnn1C(C)(C)C)N1CCN(Cc2cccnc2)CC1 (centres undefined)	1.7%
CCSc1sc(CC)cc1C=O	3.95%
CCc1nnc(NC(=O)Cc2cccs2)s1	-0.23%
O=C(NCc1ccccc1Cl)C1CCC(CNc2c(N3CCCCC3)c(=O)c2=O)CC1 (centres undefined)	0%
Clc1ncn(CCOc2ccccc2)c1Cl	1.15%
O=C(Nc1ccc(C(=O)O)cc1)/C(=C/c1ccc([N+](=O)[O-])cc1)NC(=O)c1ccccc1	2.36%
CN(/C(=N/S(=O)(=O)c1cccs1)c1ccccc1)c1ccc(O)cc1	0.46%
Cc1ccc(OCC(=O)NNC(=S)NCc2ccccc2)cc1	-1.33%
Cc1[nH]c2ccccc2c1/C=N/NC(=O)CNC(=O)c1ccc2c(c1)OCO2	0.16%
COc1ccccc1CN(C)c1nnnn1-c1ccccc1	-0.06%
CCn1nc(C)cc1C(=O)N1CCCC(C(=O)c2cccc(OC)c2)C1 (centres undefined)	-0.58%
CCN(CC)c1ccc([N+](=O)[O-])cc1C(=O)O	3.47%
COc1ccc(-c2cn(-c3ccc(OC)cc3)c(=S)[nH]2)cc1	6.92%
O=C(N/N=C/c1cc([N+](=O)[O-])ccc1O)/C(=C\c1cccs1)NC(=O)c1ccccc1	-3.14%
Cc1ccc(NC(=S)N(CCN(C)C)Cc2cccs2)cc1C	-0.22%
Cc1cc(C)cc(NC(=O)Cn2cnc3c(nnn3Cc3ccc(F)cc3)c2=O)c1	0.29%
CC(C)n1c(-c2ccncc2)n[nH]c1=S	0.69%
Brc1ccc(-c2csc(N/N=C/c3cccnc3)n2)cc1	-0.01%
Cc1nc2nc[nH]n2c(=O)c1C/C=C/c1ccccc1	0.18%
CCC(CC)c1nnc(NC(=O)c2nn(C)c(=O)c3ccccc23)s1	6.7%
COc1cc(N2C(=O)c3ccccc3C2=O)c(Cl)cc1C(=O)OCC(=O)N1CCOCC1	2.21%
CN(C)c1nnnn1-c1ccc(Cl)cc1	1.39%
Cc1c(Cl)cccc1NC(=S)N(Cc1ccccc1)Cc1cccnc1	3.04%
CCc1nnc(NC(=O)CSc2nc(SC)ns2)s1	1.21%

Structure (SMILES)	inhibition
Cc1ccc(NS(=O)(=O)c2cccs2)cc1S(=O)(=O)N1CCCCCC1	0.74%
COCCCNC(=O)/C=C/c1ccc(OCc2c(F)cccc2Cl)cc1	3.58%
Cc1ccc2c(c1)C(O)(CC(=O)c1cccc(-n3cccc3)c1)C(=O)N2 (centres undefined)	16.3%
CCCOC(=O)Nc1sc2c(c1C(=O)OCC)CCC2	31.4%
CCOC(=O)C1=C(CC)OC(N)=C(C#N)C1c1ccc(F)cc1F (centres undefined)	-0.41%
Cn1nc(C(F)(F)F)c2cc(C(=O)N3CCOCC3)sc21	0.03%
Cc1ccc(C(=O)COC(=O)c2cccc(N3C(=O)c4c(C)nc5ccccc5c4C3=O)c2)cc1C	15.3%
O=C(NNC(=S)Nc1ccc(Br)cc1Cl)c1ccco1	-9.07%
O=C(Nc1ccccc1C(=O)O)c1cc(S(=O)(=O)N2CCCCC2)cs1	-0.42%
O=C(Cc1csc(Nc2nc(=S)[nH]c3ccccc23)n1)NCCCN1CCN(c2cccc(Cl)c2)CC1	3.5%
O=C(N/C(=C\c1ccc(F)cc1)C(=O)N1CCCCCC1)c1ccccc1	0.94%
O=C(CCCOc1ccc(Cl)cc1Cl)NNC(=O)C1CCC1	8.42%
O=C(/C=C/c1ccc([N+](=O)[O-])cc1)NCCSCc1ccco1	54.6%
S=C(c1ccc(-c2ccccc2)o1)N1CCCCC1	1.68%
O=C(Nc1ccc(Br)c2cccnc12)c1ccc(Cn2cc([N+](=O)[O-])cn2)o1	1.01%
Cc1cc(OC(=O)c2ccccc2Cl)ccc1N1C(=O)CCC1=O	21.3%
O=C(NCCN1CCOCC1)Nc1cccc(Cl)c1	4.87%
O=C(NC1CCN(Cc2ccccc2)CC1)c1cc(Br)c(Br)[nH]1	4.52%
Cc1ccc2sc(NNC(=O)c3ccc4c(c3)OCCO4)nc2c1C	0%
O=C(Cn1cc(C(F)(F)F)ccc1=O)N/N=C/c1ccc(Cl)cc1Cl	-1.56%
CN1C(=O)/C(=C/C=C2\SCCN2C)OC1=S	-0.91%
CC(C)N(C)C(=O)CCc1nnc(CCc2c[nH]c3ccccc23)o1	5.03%
c1ccc(-n2nnnc2-c2cccnc2)cc1	1.93%
O=C(CC(=O)N/N=C\c1ccc(F)cc1)NCCc1ccccc1	1.18%

Structure (SMILES)	inhibition
NC(=O)CCC(NS(=O)(=O)c1ccc(Cl)cc1)C(=O)NCc1ccccc1Cl (centres undefined)	4.92%
CC(=O)c1ccc(NC(=O)Nc2ccc([N+](=O)[O-])cc2C)cc1	28.4%
COc1cccc(/C(C)=N/Nc2ncc(Cl)cc2Cl)c1	16.5%
COc1cccc(NC(=O)CC(c2ccc(OC(C)C)cc2)c2ccccc2OC)c1 (centres undefined)	10.9%
NS(=O)(=O)c1ccc(NC(=O)COC(=O)c2ccco2)cc1	10%
O=C(COc1ccc(S(=O)(=O)N2CCCCC2)cc1)NCc1ccccn1	1.47%
O=C(NNC1=NCCC1)c1cccc(S(=O)(=O)N2CCCCC2)c1	-6.82%
Cc1ccccc1N/C(SCc1ccc(Cl)cc1)=C(/C#N)C(N)=O	9.99%
Cc1ccc2c(CC(=O)NCc3cccs3)coc2c1	9.43%
O=C(Oc1cccc(N2C(=O)C3C4c5ccccc5C(c5ccccc54)C3C2=O)c1)c1ccco1 (centres undefined)	0.99%
CC1(C)CC(=O)c2c(n(S(=O)(=O)c3ccccc3)c3ccc(NS(=O)(=O)c4ccccc4)cc23)C1	-0.92%
CCOC(=O)c1ccc(NC(=S)Nc2cc(C)cc(C)n2)cc1	11.7%
O=[N+]([O-])c1ccc2[nH]c3c(c2c1)CCCC3O (centres undefined)	14.8%
CCCC(=O)NC(=S)Nc1ccc(CN2CCOCC2)cc1	1.31%
Cc1cc(C(=O)N/N=C\C(Br)=C\c2ccccc2)c(C)o1	2.48%
CCOc1ccc(CN2CCN(Cc3ccon3)CC2CCO)cc1 (centres undefined)	-2.99%
CC(=O)N1CCc2cc(Br)cc(S(=O)(=O)CCC(=O)Nc3c(C)n(C)n(-c4ccccc4)c3=O)c21	-0.95%
Cc1ccc(C)c(NS(=O)(=O)c2ccc(OCC(=O)NCc3cccnc3)cc2)c1	0.12%
C=CCc1cccc2cc(C(=O)Nc3ccc(NC(C)=O)cc3)c(=O)oc12	0.59%
CNC(=O)c1ccsc1NC(=O)c1ccc(S(=O)(=O)N2CCc3ccccc32)cc1	0.15%
COc1cccc(NC(=O)c2ccc(Cn3cc([N+](=O)[O-])cn3)o2)c1	89.2% (active)
O=C1NC(c2ccc(-c3ccccc3[N+](=O)[O-])o2)C(C(=O)c2ccc(Cl)cc2)C(O)(C(F)(F)F)N1 (centres undefined)	14.6%
Cc1ncc([N+](=O)[O-])n1CCOC(=O)c1ccc(Br)cc1	9.29%
CCc1ccc(Oc2nc([N+](=O)[O-])nn2C)cc1	1.08%

Structure (SMILES)	inhibition
CCN=c1sc(C(=O)Nc2ccccc2)c(C)n1CC	3.73%
CCOC(=O)CNc1nc2ccccc2n2c(C)nnc12	4.58%
CC(C)NC(=S)NN=C1CCCCCCCCCCC1	5.8%
O=C(/C=C/c1cccc([N+](=O)[O-])c1)NCCSCc1ccco1	51.1%
CCNC(=O)CC1C(=O)N(c2ccc(OC)cc2)C(=S)N1CCc1ccncc1 (centres undefined)	-0.76%
Cc1ccc(NC(=O)NC(=O)CSc2nnc(-c3ccc(OC(F)F)cc3)n2N)c(C)c1	4.7%
Cc1ccc(O)c(NC(=S)NC(=O)COc2ccc(Br)cc2)c1	3.88%
COc1ccc(Cl)cc1N(CC(=O)N/N=C/c1ccc(OCC(N)=O)cc1)S(C)(=O)=O	8.83%
COc1cc(NC(=O)c2cccnc2SC)cc(OC)c1	11.7%
COc1ccc(CN(C)C(C)C(=O)NC2CCCc3ccccc32)cc1 (centres undefined)	6.36%
COc1ccc(-c2[nH]ncc2CN(Cc2nccn2C)C(C)C)cc1F	3.43%
O=S(=O)(Nc1ccccn1)c1cccc(S(=O)(=O)c2ccc(Cl)cc2)c1	-0.57%
Cc1cc(NC(=O)CSc2nc3cc(Cl)ccc3c(=O)n2Cc2ccco2)no1	5.22%
Cc1ccc2nc(SCc3cn4c(C)cc(C)nc4n3)[nH]c2c1	7.53%
CN(Cc1ccccc1)C(=O)CCc1ccccc1	1.98%
CC(CCn1cccn1)NC(=O)CCc1nnc(CCc2ccccc2)o1 (centres undefined)	-0.02%
Cc1cc(C)n(CC(O)CN(c2ccccc2)S(=O)(=O)c2ccc3ccccc3c2)n1 (centres undefined)	16.1%
CN(C)C(=O)c1cccn(Cc2cccc(C(F)(F)F)c2)c1=O	-0.69%
N#C/C(=C/c1ccc(N2CCOCC2)o1)C(=O)N1CCOCC1	7.86%
C=CCNC(=O)CC12CC3CC(C1)CC(CC(=O)NCC=C)(C3)C2	0.78%
NNc1nc2c(Cl)cccc2s1	-11.1%
CCOc1cc(/C=N/NC(=O)c2ccc(CSc3nncn3C)cc2)ccc1OCC(=O)N1CCOCC1	-0.51%
